Test results: ChEMBL document CHEMBL4354813, “Design, Synthesis, and Pharmacological Evaluation of Potent Positive Allosteric Modulators of the Glucagon-like Peptide-1 Receptor (GLP-1R)” (J Med Chem, 2020)
Active and inactive are the calls of the source. The rule behind the calls is not given here.

Assays:
[1] = target: T1, Glucagon-like peptide 1 receptor (Homo sapiens, UniProt P43220); test: Positive allosteric modulator activity at GLP-1R in human 1.1B4 cells in presence of EC20 level of GLP1(9-36)NH2 incubated for 30 mins by HTRF cAMP assay relative to control; type: functional, cell-based
T1 sequence (P43220 whole entry): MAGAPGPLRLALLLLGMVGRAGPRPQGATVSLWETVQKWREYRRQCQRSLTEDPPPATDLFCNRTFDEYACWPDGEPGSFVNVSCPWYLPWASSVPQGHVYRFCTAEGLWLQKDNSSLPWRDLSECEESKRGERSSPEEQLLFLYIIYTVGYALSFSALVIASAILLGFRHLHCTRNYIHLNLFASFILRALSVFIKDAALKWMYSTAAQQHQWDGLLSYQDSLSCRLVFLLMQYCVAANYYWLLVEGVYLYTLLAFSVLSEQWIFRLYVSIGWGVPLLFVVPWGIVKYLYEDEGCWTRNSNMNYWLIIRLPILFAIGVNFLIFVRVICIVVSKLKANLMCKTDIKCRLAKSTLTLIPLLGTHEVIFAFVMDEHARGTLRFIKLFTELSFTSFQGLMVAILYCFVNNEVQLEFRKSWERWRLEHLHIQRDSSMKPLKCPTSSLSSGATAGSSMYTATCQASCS
Summary of the method: (§1)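 Human pancreatic β-cell line 1.1B4, 20,000 cells/well cultured overnight, washed twice; compound concentration-response with fixed 10 nM GLP1(9-36)NH2, 30 min. cAMP by HTRF 665/620 ratio, normalised to buffer (1x HBSS, 0.1% BSA, 1 mM IBMX; 0%) and GLP-1(7-36)NH2 (100%); 4-parameter logistic fit.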

[2] = target: Sodium channel protein type 5 subunit alpha (Homo sapiens, UniProt Q14524); test: Effect on Nav1.5 (unknown origin)
Sequence of Sodium channel protein type 5 subunit alpha (Q14524 whole entry): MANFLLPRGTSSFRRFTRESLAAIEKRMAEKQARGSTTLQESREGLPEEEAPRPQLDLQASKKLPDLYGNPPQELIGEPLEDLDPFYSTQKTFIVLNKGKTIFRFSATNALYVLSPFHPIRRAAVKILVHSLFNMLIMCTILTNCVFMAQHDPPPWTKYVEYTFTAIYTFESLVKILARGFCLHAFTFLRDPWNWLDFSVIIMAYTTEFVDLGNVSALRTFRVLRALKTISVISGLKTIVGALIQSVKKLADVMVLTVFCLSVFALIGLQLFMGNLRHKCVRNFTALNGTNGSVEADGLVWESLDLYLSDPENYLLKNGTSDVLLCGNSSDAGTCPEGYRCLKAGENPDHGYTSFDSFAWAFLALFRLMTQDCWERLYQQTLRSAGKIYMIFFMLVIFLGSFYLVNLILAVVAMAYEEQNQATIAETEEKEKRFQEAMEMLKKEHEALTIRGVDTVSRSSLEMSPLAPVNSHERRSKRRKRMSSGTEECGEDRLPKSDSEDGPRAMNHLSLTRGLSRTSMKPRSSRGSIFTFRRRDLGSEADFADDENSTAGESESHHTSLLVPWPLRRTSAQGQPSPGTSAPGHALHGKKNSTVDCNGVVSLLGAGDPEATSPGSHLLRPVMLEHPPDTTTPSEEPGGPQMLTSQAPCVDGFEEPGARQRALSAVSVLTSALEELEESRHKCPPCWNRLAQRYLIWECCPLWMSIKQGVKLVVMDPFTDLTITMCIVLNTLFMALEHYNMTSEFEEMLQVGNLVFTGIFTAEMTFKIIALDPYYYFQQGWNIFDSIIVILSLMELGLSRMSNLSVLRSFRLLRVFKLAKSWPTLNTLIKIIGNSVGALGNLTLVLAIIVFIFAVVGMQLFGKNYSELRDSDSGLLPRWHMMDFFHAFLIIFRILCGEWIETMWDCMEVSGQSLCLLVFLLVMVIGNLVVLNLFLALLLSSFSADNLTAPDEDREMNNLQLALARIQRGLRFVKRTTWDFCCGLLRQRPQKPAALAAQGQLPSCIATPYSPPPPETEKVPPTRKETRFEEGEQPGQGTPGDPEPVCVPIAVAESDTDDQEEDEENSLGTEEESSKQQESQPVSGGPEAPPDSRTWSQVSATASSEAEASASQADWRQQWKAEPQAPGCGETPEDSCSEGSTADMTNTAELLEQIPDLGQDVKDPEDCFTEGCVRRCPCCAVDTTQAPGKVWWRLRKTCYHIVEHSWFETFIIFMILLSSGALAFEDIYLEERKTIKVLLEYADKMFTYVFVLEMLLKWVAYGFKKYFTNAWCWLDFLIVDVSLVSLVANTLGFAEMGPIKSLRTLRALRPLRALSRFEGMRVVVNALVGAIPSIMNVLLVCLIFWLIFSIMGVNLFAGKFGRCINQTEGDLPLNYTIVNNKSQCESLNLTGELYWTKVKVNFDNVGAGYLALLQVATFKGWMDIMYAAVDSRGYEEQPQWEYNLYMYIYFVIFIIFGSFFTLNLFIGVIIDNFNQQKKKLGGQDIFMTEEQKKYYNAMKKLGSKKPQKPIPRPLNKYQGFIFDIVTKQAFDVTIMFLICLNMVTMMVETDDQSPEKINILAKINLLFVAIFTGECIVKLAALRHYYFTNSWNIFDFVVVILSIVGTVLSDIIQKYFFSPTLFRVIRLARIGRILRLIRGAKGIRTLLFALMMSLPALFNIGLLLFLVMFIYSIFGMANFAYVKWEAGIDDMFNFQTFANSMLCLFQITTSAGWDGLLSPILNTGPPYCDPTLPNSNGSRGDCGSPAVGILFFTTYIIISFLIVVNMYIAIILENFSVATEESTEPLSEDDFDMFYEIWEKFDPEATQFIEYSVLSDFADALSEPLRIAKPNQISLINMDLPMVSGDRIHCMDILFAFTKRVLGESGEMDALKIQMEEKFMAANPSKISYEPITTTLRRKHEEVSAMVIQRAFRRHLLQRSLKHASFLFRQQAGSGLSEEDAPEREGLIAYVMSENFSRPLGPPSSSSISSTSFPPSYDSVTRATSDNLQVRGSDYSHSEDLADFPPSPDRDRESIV

[3] = target: T1, Glucagon-like peptide 1 receptor; test: Positive allosteric modulator activity at GLP-1R in human 1.1B4 cells in presence of EC20 level of GLP1(9-36)NH2 incubated for 30 mins by HTRF cAMP assay; type: functional, cell-based; summary of the method: as §1
[4] = target: T1, Glucagon-like peptide 1 receptor; test: Displacement of radioactive labeled GLP-1(7-36)NH2 from human GLP-1R by radioactive ligand binding assay
[5] = target: T1, Glucagon-like peptide 1 receptor; test: Positive allosteric modulator activity at human GLP-1R expressed in PSC-HEK293 cells in presence of EC20 level of GLP1(9-36)NH2 incubated for 30 mins by HTRF cAMP assay relative to control; type: functional, cell-based
Summary of the method: (§2)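 Thaw-and-use PSC-HEK293 cells stably expressing human GLP-1R, 2000 cells/well in HBSS/20 mM HEPES/0.1% BSA with 2 mM IBMX. Enhancer format: compound dose-response plus fixed EC20 GLP1(9-36)NH2. Shift format: GLP1(9-36)NH2 dose-response plus 10 or 3 μM compound. 30 min at room temperature. HTRF cAMP read after 1 h lysis (665/620 nm). EC50 from a 4-parameter logistic fit.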

[6] = target: Sodium channel protein type 2 subunit alpha (Homo sapiens) (UniProt Q99250); test: Effect on Nav1.2 (unknown origin)
Sequence of Sodium channel protein type 2 subunit alpha (Homo sapiens) (Q99250 whole entry, looked up): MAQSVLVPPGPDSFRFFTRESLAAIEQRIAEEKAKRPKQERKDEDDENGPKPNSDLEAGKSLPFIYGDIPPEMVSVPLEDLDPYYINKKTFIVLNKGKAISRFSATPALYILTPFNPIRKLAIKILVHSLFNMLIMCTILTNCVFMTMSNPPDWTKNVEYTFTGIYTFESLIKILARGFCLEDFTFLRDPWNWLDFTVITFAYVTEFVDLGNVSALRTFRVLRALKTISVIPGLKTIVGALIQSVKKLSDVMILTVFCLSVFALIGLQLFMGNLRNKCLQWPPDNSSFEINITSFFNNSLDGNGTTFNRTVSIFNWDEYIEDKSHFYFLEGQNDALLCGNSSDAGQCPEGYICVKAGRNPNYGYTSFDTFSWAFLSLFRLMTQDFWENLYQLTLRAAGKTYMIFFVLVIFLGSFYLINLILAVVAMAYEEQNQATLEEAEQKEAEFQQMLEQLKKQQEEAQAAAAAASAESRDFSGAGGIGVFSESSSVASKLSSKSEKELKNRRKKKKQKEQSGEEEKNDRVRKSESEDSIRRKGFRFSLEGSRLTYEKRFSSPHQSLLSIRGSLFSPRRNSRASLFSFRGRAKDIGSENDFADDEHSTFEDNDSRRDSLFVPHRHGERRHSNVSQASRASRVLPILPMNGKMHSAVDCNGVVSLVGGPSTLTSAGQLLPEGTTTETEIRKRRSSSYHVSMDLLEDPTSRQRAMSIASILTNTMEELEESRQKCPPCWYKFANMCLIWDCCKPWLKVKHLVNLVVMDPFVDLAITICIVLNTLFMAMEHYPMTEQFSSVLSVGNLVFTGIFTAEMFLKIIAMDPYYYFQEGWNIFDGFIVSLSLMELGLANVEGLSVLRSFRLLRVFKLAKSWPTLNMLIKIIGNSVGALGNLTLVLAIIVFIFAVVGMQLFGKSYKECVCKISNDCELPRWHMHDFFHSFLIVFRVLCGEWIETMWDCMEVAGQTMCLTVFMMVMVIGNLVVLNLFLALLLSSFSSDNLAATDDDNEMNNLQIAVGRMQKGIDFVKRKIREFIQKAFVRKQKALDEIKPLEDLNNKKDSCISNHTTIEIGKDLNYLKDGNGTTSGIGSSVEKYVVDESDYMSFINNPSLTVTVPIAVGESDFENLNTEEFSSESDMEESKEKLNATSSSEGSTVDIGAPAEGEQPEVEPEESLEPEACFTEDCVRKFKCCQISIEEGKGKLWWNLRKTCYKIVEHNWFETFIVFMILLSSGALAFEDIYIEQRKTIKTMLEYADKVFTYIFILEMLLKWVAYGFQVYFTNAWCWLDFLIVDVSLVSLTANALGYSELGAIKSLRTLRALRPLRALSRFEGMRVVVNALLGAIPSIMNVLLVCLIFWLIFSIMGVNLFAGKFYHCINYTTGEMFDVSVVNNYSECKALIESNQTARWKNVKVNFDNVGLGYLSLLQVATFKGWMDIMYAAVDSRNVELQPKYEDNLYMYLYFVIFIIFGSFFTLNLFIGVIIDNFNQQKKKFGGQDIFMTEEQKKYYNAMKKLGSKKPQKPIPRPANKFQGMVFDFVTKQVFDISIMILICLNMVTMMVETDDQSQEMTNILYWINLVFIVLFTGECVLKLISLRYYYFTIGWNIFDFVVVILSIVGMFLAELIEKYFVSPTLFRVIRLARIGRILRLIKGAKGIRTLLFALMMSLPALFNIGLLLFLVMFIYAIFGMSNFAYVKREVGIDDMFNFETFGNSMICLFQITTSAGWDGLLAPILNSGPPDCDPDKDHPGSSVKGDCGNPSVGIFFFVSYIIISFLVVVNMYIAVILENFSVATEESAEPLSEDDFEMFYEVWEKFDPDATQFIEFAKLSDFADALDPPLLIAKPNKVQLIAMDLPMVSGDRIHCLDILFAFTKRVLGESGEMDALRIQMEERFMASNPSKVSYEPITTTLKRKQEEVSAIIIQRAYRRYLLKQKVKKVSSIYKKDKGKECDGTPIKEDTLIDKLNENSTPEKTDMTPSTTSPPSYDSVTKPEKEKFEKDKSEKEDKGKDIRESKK

[7] = target: T2, Glucagon-like peptide 1 receptor (Mus musculus) (UniProt O35659); test: Positive allosteric modulator activity at GLP-1R in mouse MIN6-c4 cells assessed as effect on glucose-mediated increase in intracellular Ca2+ level by FLIPR assay relative to control; type: functional, cell-based
T2 sequence (whole entry): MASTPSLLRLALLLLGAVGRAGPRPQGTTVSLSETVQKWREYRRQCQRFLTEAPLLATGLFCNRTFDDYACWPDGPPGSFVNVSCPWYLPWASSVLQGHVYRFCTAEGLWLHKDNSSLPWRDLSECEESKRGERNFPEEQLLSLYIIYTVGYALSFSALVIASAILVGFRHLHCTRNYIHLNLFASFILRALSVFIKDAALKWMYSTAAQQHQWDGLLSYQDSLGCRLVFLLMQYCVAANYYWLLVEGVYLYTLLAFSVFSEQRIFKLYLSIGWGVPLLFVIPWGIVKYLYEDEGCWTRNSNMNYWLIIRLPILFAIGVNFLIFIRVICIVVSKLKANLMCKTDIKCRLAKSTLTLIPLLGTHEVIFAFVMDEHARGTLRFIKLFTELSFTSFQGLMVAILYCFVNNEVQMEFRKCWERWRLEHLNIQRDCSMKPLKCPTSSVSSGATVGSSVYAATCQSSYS

[8] = Stability in GSH assay; type: physicochemical
[9] = target: T1, Glucagon-like peptide 1 receptor; test: Positive allosteric modulator activity at human GLP-1R expressed in PSC-HEK293 cells in presence of EC20 level of GLP1(9-36)NH2 incubated for 30 mins by HTRF cAMP assay; type: functional, cell-based
Summary of the method: as §2, with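 “temperature.” for “temperature. HTRF cAMP read after 1 h lysis (665/620 nm).”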

[10] = Agonist activity at KATP channel (unknown origin); parameters: species or system Homo sapiens
[11] = target: T1, Glucagon-like peptide 1 receptor; test: Positive allosteric modulator activity at human GLP-1R expressed in PSC-HEK293 cells assessed as potentiation of GLP1(9-36)NH2-induced cAMP accumulation by measuring shift in EC50 of endogenous GLP1(9-36)NH2 at 10 uM incubated for 30 mins by HTRF cAMP assay relative to control; type: functional, cell-based
Summary of the method: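 Thawed frozen PSC-HEK293 cells stably expressing human GLP-1R, 2000 cells/well in HBSS/20 mM HEPES/0.1% BSA with 2 mM IBMX. Shift format: GLP1(9-36)NH2 dose-response with compound fixed at 10 or 3 µM; 30 min room temperature; cAMP by HTRF (665/620 nm ratio) after 1 h with lysis reagents; 4-parameter logistic fit; EC50 shift factor derived.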

[12] = target: T2, Glucagon-like peptide 1 receptor (Mus musculus); test: Inhibition of 15 mM glucose-mediated increase in intracellular Ca2+ level in mouse MIN6-c4 cells at 30 uM by FLIPR assay relative to control; type: functional, cell-based
[13] = tested on: Mus musculus; test: Suppression of blood glucose concentration in ob/ob C57Bl/6J mouse model of T2DM at 4.5 mg/kg, ip and treated with 60 mg/kg, po OATP/MRP2 inhibitor rifampicin 2.5 hrs prior to oral glucose-tolerance test; type: functional, organism-based
Summary of the method: (§3)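 Male ob/ob mice aged 10–11 weeks, n=7, randomised on blood glucose and fasted overnight. Rifampicin 60 mg/kg p.o. 2.5 h before the oGTT, compound 30 mg/kg p.o. 1 h before, GLP1(9-36)NH2 i.p. 15 min before, each given as indicated. Glucose 2 g/kg orally. Tail-vein glucose by glucometer at 0, 15, 30, 60 and 90 min.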

[14] = tested on: Mus musculus; test: Suppression of blood glucose concentration in ob/ob C57Bl/6J mouse model of T2DM at 4.5 mg/kg, ip in absence of 60 mg/kg, po OATP/MRP2 inhibitor rifampicin by oral glucose-tolerance test; type: functional, organism-based; summary of the method: as §3
[15] = target: T3, Glucagon-like peptide 1 receptor (Mus musculus, UniProt O35659); test: Positive allosteric modulator activity at mouse GLP-1R expressed in PSC-HEK293 cells in presence of EC20 level of GLP1(9-36)NH2 incubated for 30 mins by HTRF cAMP assay; type: functional, cell-based
T3 sequence (O35659 whole entry): T2 sequence (whole entry)

[16] = target: T2, Glucagon-like peptide 1 receptor (Mus musculus); test: Positive allosteric modulator activity at mouse GLP-1R expressed in PSC-HEK293 cells in presence of EC20 level of GLP1(9-36)NH2 incubated for 30 mins by HTRF cAMP assay relative to control; type: functional, cell-based
[17] = Cmax in mouse at 10 mg/kg, po; details: in vivo
[18] = Tmax in mouse at 10 mg/kg, po; details: in vivo

For `CC(C)(C)OC(=O)n1c2c(c3ccccc31)C[C@H]1C(=O)NC[C@@H]2N1C(=O)CC1CCC(F)(F)CC1`, which Emax [1] is on record?
Its Emax is “inactive”.

What about the Activity [2] of the same compound?
The Activity was “Active”.

And the EC50 [3]?
The EC50 was “Not Active”.

And the inhibition [4]?
The inhibition was “inactive”.

And the Emax [5]?
The Emax was 99%.

What about the Activity [6] of the same compound?
Its Activity is “Active”.

What about the “fold change (FC)” value [7] of the same compound?
The value was “inactive”.

And the Stability [8]?
Its Stability is “Stable”.

And the EC50 [9]?
The EC50 was 5 nM.

What about the EC50 [10] of the same compound?
The EC50 was 2670 nM.

What about the Ratio EC50 [11] of the same compound?
The Ratio EC50 was 3800.

With `CC1=Nc2ccc(Cl)cc2S(=O)(=O)N1` as the compound, how does the inhibition [12] read?
The inhibition was “Active”.

What does the source list for `CC[C@H](C)[C@H](NC(=O)[C@H](Cc1ccccc1)NC(=O)[C@H](CCC(=O)O)NC(=O)[C@H](CCCCN)NC(=O)[C@H](C)NC(=O)[C@H](C)NC(=O)[C@H](CCC(N)=O)NC(=O)CNC(=O)[C@H](CCC(=O)O)NC(=O)[C@H](CC(C)C)NC(=O)[C@H](Cc1ccc(O)cc1)NC(=O)[C@H](CO)NC(=O)[C@H](CO)NC(=O)[C@@H](NC(=O)[C@H](CC(=O)O)NC(=O)[C@H](CO)NC(=O)[C@@H](NC(=O)[C@H](Cc1ccccc1)NC(=O)[C@@H](NC(=O)CNC(=O)[C@@H](N)CCC(=O)O)[C@@H](C)O)[C@@H](C)O)C(C)C)C(=O)N[C@@H](C)C(=O)N[C@@H](Cc1c[nH]c2ccccc12)C(=O)N[C@@H](CC(C)C)C(=O)N[C@H](C(=O)N[C@@H](CCCCN)C(=O)NCC(=O)N[C@@H](CCCNC(=N)N)C(N)=O)C(C)C`?
Activity [13]: inactive; Activity [14]: inactive

Which results are given for `Cc1cc(-n2nc3c(c2-n2ccn(-c4ccc5c(cnn5C)c4F)c2=O)[C@H](C)N(C(=O)c2cc4cc([C@H]5CCOC(C)(C)C5)ccc4n2[C@@]2(c4noc(=O)[nH]4)C[C@@H]2C)CC3)cc(C)c1F` [ORFORGLIPRON]?
EC50 [15]: 300 nM; Emax [5]: 91%; Emax [16]: 100%

For `CO[C@H]1/C=C/O[C@@]2(C)Oc3c(C)c(O)c4c(O)c(c(/C=N/N5CCN(C)CC5)c(O)c4c3C2=O)NC(=O)/C(C)=C\C=C\[C@H](C)[C@H](O)[C@@H](C)[C@@H](O)[C@@H](C)[C@H](OC(C)=O)[C@@H]1C` [RIFAMPIN], which Cmax [17] is on record?
Its Cmax is 13 µM.

And the Tmax [18]?
The Tmax was 1.5 h.
